# Measured values as given in ChEMBL document CHEMBL1153826, “Synthesis of dammarane-type triterpene derivatives and their ability to inhibit HIV and HCV proteases” (Bioorg Med Chem, 2009).
# The source made the active and inactive calls. No cut-off for these calls is given here.
# Legend:
# Protease = Protease (Human immunodeficiency virus 1, UniProt Q9YQ12); assay: Inhibition of HIV1 protease by HPLC method
# [1] = Inhibition of HCV protease by fluorometric method; design: species or system Hepacivirus hominis
# Renin (Homo sapiens) = target: T1, Renin (Homo sapiens) (UniProt P00797); assay: Inhibition of renin up to 1 ug/mL; conditions: in the assay text read “1 mg/mL” for “1 ug/mL”
# T1 sequence (whole entry): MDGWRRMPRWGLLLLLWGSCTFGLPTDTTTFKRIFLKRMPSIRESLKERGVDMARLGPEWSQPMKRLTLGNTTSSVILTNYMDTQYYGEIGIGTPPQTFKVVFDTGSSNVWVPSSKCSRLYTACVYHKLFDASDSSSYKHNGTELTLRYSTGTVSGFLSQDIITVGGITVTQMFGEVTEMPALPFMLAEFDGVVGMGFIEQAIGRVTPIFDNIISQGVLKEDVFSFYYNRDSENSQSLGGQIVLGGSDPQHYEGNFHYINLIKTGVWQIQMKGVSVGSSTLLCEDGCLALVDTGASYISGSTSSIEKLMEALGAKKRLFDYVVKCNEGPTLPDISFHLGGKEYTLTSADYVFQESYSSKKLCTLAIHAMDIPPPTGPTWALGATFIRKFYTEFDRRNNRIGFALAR
# Outline: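 Recombinant renin was mixed with the compound in DMSO in 384-well plates. Fresh FRET peptide substrate Arg-Glu(EDANS)-[…]Dabcyl)-Arg was added, then rotated 30 min at 37 °C. Read-out was fluorometric, with inhibition calculated as in the HCV protease assay. Ac-HPFV-(Sta)-LF-NH2 was the positive control.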
# [2] = Inhibition of trypsin up to 1 ug/mL; conditions: in the assay text read “1 mg/mL” for “1 ug/mL”
# Outline: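 Trypsin was mixed with the compound in DMSO and assay buffer in 384-well plates. Fresh HiLyte Fluor 488-labeled casein substrate was added with rotary shaking, then incubated 30 min at 37 °C. Fluorescence was read and inhibition calculated as in the HCV protease assay. Soybean trypsin–chymotrypsin inhibitor was the positive control.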
# Sequence of Protease (Q9YQ12 whole entry): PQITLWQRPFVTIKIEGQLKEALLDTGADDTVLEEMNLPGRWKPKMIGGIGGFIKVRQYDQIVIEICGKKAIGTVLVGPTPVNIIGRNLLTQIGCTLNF
IC50 (Protease) [µM],IC50 [1] [µM],Activity (Renin (Homo sapiens)),Activity [2],SMILES
> 193,> 193,,,COC(=O)[C@@]1(O)C[C@]2(C)[C@H]3C[C@@H](O)[C@@H]4[C@@H]([C@@]5(C)CCCC(C)(C)O5)CC[C@@]4(C)[C@]3(C)CC(=O)[C@H]2C1(C)C
2.7,30.4,inactive,inactive,CC1(C)CCC[C@](C)([C@H]2CC[C@]3(C)[C@@H]2[C@H](O)C[C@@H]2[C@@]4(C)CC[C@H](OC(=O)CC(C)(C)C(=O)O)C(C)(C)[C@@H]4CC[C@]23C)O1
11.9,> 198,inactive,inactive,CC1(C)CCC[C@](C)([C@H]2CC[C@]3(C)[C@@H]2[C@H](O)C[C@@H]2[C@@](C)(CC(=O)O)[C@H](C(C)(C)C(=O)O)CC[C@]23C)O1
22.8,9.1,inactive,inactive,CC1(C)CCC[C@](C)([C@H]2CC[C@]3(C)[C@@H]2C(=O)C[C@@H]2[C@@](C)(CC(=O)O)[C@H](C(C)(C)C(=O)O)CC[C@]23C)O1
6.5,62.2,inactive,inactive,CC1(C)CCC[C@](C)([C@H]2CC[C@]3(C)[C@@H]2C(=O)C[C@@H]2[C@@]4(C)CC[C@H](OC(=O)CC(C)(C)C(=O)O)C(C)(C)[C@@H]4CC[C@]23C)O1
> 198,> 198,,,COC(=O)[C@@]1(O)C[C@]2(C)[C@H]3C[C@@H](O)[C@@H]4[C@@H]([C@@]5(C)CCCC(C)(C)O5)CC[C@@]4(C)[C@]3(C)CC[C@H]2C1(C)C
3.9,> 166,inactive,inactive,CC1(C)CCC[C@](C)([C@H]2CC[C@]3(C)[C@@H]2[C@H](O)C[C@@H]2[C@@]4(C)CC[C@H](OC(=O)CC(C)(C)C(=O)O)C(C)(C)[C@@H]4[C@@H](O)C[C@]23C)O1
2.7,> 166,inactive,inactive,CC1(C)CCC[C@](C)([C@H]2CC[C@]3(C)[C@@H]2[C@H](O)C[C@@H]2[C@@]4(C)CC[C@H](O)C(C)(C)[C@@H]4[C@@H](OC(=O)CC(C)(C)C(=O)O)C[C@]23C)O1
10.9,18.9,inactive,inactive,CC1(C)CCC[C@](C)([C@H]2CC[C@]3(C)[C@@H]2C(=O)C[C@@H]2[C@@]4(C)CC[C@H](OC(=O)CC(C)(C)C(=O)O)C(C)(C)[C@@H]4[C@@H](OC(=O)CC(C)(C)C(=O)O)C[C@]23C)O1
24.2,> 213,,,CC1(C)CCC[C@](C)([C@H]2CC[C@]3(C)[C@@H]2C(=O)C[C@@H]2[C@@]4(C)CCC(=O)C(C)(C)[C@@H]4C(=O)C[C@]23C)O1
29.9,> 213,,,CC1(C)CCC[C@](C)([C@H]2CC[C@]3(C)[C@@H]2[C@H](O)C[C@@H]2[C@@]4(C)C[C@](O)(C(=O)O)C(C)(C)[C@@H]4C(=O)C[C@]23C)O1
10,> 204,,,CC1(C)CCC[C@](C)([C@H]2CC[C@]3(C)[C@@H]2[C@H](O)C[C@@H]2[C@@]4(C)C[C@](O)(C(=O)O)C(C)(C)[C@@H]4CC[C@]23C)O1
> 218,72.3,,,CC1(C)CCC[C@](C)([C@H]2CC[C@]3(C)[C@@H]2C(=O)C[C@@H]2[C@@]4(C)CCC(=O)C(C)(C)[C@@H]4CC[C@]23C)O1
39.4,> 218,,,CC1(C)CCC[C@](C)([C@H]2CC[C@]3(C)[C@@H]2[C@H](O)C[C@@H]2[C@@]4(C)CCC(=O)C(C)(C)[C@@H]4CC[C@]23C)O1
5.4,1.8,inactive,inactive,CC1(C)CCC[C@](C)([C@H]2CC[C@]3(C)[C@@H]2[C@H](O)C[C@@H]2[C@@]4(C)CC[C@H](OC(=O)CC(C)(C)C(=O)O)C(C)(C)[C@@H]4[C@@H](OC(=O)CC(C)(C)C(=O)O)C[C@]23C)O1
42.3,> 213,,,CC1(C)CCC[C@](C)([C@H]2CC[C@]3(C)[C@@H]2[C@H](O)C[C@@H]2[C@@]4(C)CCC(=O)C(C)(C)[C@@H]4C(=O)C[C@]23C)O1
28.5,> 212,,,CC1(C)CCC[C@](C)([C@H]2CC[C@]3(C)[C@@H]2[C@H](O)C[C@@H]2[C@@]4(C)C=C(O)C(=O)C(C)(C)[C@@H]4CC[C@]23C)O1

SMILES,IC50 (Protease) [µM],IC50 [1] [µM],Activity (Renin (Homo sapiens)),Activity [2]
CC1(C)CCC[C@](C)([C@H]2CC[C@]3(C)[C@@H]2[C@H](O)C[C@@H]2[C@@]4(C)CC[C@H](O)C(C)(C)[C@@H]4[C@@H](O)C[C@]23C)O1 [PANAXATRIOL],> 210,> 210,,
CC1(C)CCC[C@](C)([C@H]2CC[C@]3(C)[C@@H]2[C@H](O)C[C@@H]2[C@@]4(C)CC[C@H](O)C(C)(C)[C@@H]4CC[C@]23C)O1 [PANAXADIOL],> 217,> 217,,
